Measurements collected from several papers.
Protocols differ between the studies behind these lines. pEC50, pIC50: −log10 of the molar value.
Cell line: MCF7
Effect on: cell growth or viability

| Compound | assay | setting | endpoint | value |
| --- | --- | --- | --- | --- |
| Cc1ccc2nc(-c3ccco3)[nH]c2c1 | MTT | 48 h | pIC50 | < 4.00 |
| COc1cc(C(CC(=O)c2ccc([N+](=O)[O-])cc2)NCCc2ccc(O)c(O)c2)ccc1O (centres unmarked) | MTT | – | TGI | 0.29 µM |
| CCCCCCCC(=O)NCC(=O)OC | MTT | 10 µM, 48 h | inhibition | 45% |
| COc1ccc(C(=O)/C=C/c2ccccc2Br)cc1S(N)(=O)=O | SRB | 10 µM | inhibition | 171% |
| Cc1ccc2nc(-c3ccc([N+](=O)[O-])cc3)n(Cc3ccc(Cl)cc3)c2c1 | MTT | – | pIC50 | 5.20 |
| CCOCCOCCOCCNC(=S)NCCCC[C@H](NS(C)(=O)=O)C(=O)N[C@@H](C)C(=O)N[C@@H](CCCNC(=N)N)C(N)=O | MTT | 72 h | pEC50 | < 4.00 |
| CC/C(=C(\c1ccccc1)c1ccc(OCCN(C)C)cc1)c1ccccc1 | ATP luminescence | 72 h | EC90 | 32.2 µM |
| COc1cc(C(CC(=O)c2ccc(C(C)(C)C)cc2)NCCc2ccc(O)c(O)c2)ccc1O (centres unmarked) | MTT | – | TGI | 4.24 µM |
| COc1ccc(C(=O)/C=C/c2ccc3c(c2)OC(F)(F)O3)cc1S(N)(=O)=O | SRB | 10 µM | inhibition | 7% |
| Cc1ccc2nc(-c3ccc4c(c3)OCO4)[nH]c2c1 | MTT | 48 h | pIC50 | < 4.00 |
| COc1ccc(C(=O)/C=C/c2ccc(Cl)c(Cl)c2)cc1S(N)(=O)=O | SRB | 10 µM | inhibition | 149% |
| CCCCCCCCCCCCNC(=S)NCCCC[C@H](NC(=O)OCc1ccccc1)C(=O)N[C@@H](C)C(=O)N[C@@H](CCCNC(=N)N)C(N)=O | MTT | 72 h | pEC50 | 4.12 to 4.19 |
| C=CCn1c(-c2ccc([N+](=O)[O-])cc2)nc2ccccc21 | MTT | – | pIC50 | 4.47 |
| COc1ccccc1/C=C/C(=O)c1ccc(OC)c(S(N)(=O)=O)c1 | SRB | 48 h | GI50 | 2.7 µM |
| C[C@]12CC[C@@H]3c4ccc(O)cc4CC[C@H]3[C@@H]1CC[C@@H]2O | ATP luminescence | 72 h | EC90 | 53.5 µM |
| COc1ccc(-c2c(Cc3ccccc3)[nH]c(=NC(=O)c3ccccc3F)n2C)cc1 | – | – | pEC50 | 5.85 |
| COc1cc(C(CC(=O)c2ccc(C)cc2)NCCc2ccc(O)c(O)c2)ccc1O (centres unmarked) | MTT | – | TGI | 10.1 µM |
| CCCCCCCCCCCCNC(=S)NCCCC[C@H](NS(C)(=O)=O)C(=O)N[C@@H](C)C(=O)N[C@@H](CCCNC(=N)N)C(N)=O | MTT | 72 h | pEC50 | 4.07 to 4.20 |
| COc1ccc(C(=O)/C=C/c2c(F)cccc2Cl)cc1S(N)(=O)=O | SRB | 10 µM | inhibition | 105% |
| CCOc1cc(-c2nc3ccccc3[nH]2)ccc1O | MTT | 48 h | pIC50 | 4.23 |
| COc1ccc(C(=O)/C=C/c2cccc(Cl)c2Cl)cc1S(N)(=O)=O | SRB | 10 µM | inhibition | 140% |
| COc1cccc2c1C(=O)c1c(O)c3c(c(O)c1C2=O)C[C@@](O)(C(=O)CO)C[C@@H]3O[C@H]1C[C@H](N)[C@H](O)[C@H](C)O1 | MTT | 48 h | IC50 | 0.964 µg/mL |
| COc1ccc(C(=O)/C=C/c2ccc3ccccc3c2)cc1S(N)(=O)=O | SRB | 10 µM | inhibition | 175% |
| CCOc1cc(-c2nc3ccc(C)cc3[nH]2)ccc1O | MTT | 48 h | pIC50 | 4.26 |
| COc1ccc(C(=O)/C=C/c2cccc(Cl)c2)cc1S(N)(=O)=O | SRB | 10 µM | inhibition | 167% |
| c1ccc2[nH]c(-c3ccncc3)nc2c1 | MTT | 48 h | pIC50 | < 4.00 |
| COc1cc(CNC(=O)CCCC/C=C/C(C)C)ccc1O | SRB | 10 µM | inhibition | 24% |
| Clc1ccc(-c2nc3ccccc3[nH]2)c(Cl)c1 | MTT | 48 h | pIC50 | 4.25 |
| COc1cc(C(CC(=O)c2ccc(Br)cc2)NCCc2ccc(O)c(O)c2)ccc1O (centres unmarked) | MTT | – | TGI | 0.4 µM |
